Reference: BindingDB's records for doi:10.1016/j.ejmech.2008.02.028 (Institute of Chemical Technology, 2008)

Target: Glutathione hydrolase 1 proenzyme (Homo sapiens, UniProt P19440)
Test: Inhibition of gamma-glutamyltranspeptidase by colorimetric assay
How it was run: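 Colorimetric read-out at 405 nm by a standard procedure. IC50 is the […] giving 50% inhibition of enzyme activity. Values are the average of three independent experiments (n = 3).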

Chain of Glutathione hydrolase 1 proenzyme (P19440 1-380 limits assumed): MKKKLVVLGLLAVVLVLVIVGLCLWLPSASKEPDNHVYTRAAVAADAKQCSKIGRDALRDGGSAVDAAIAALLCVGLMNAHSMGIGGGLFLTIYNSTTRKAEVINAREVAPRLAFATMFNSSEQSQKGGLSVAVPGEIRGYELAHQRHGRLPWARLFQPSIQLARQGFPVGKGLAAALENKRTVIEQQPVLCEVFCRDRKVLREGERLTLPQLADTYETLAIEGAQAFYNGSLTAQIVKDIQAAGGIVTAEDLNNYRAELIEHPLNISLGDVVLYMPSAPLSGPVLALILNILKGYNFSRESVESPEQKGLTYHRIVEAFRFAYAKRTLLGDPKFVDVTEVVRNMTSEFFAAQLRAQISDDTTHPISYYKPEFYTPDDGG
Chain of Glutathione hydrolase 1 proenzyme (P19440 381-569 limits assumed): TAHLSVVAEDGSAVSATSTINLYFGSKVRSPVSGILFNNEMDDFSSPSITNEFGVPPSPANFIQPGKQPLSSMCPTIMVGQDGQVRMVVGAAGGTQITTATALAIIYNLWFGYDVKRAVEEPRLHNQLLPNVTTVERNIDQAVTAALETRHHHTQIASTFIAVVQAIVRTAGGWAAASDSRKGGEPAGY

| IC50 | Structure (SMILES) |
| --- | --- |
| > 30 µM | CNC(=O)C1=C(C)C2Sc3ccccc3N=C2C(C(=O)NC)C1c1ccc2c(c1)OCO2 (configuration not stated) [2-(1,3-Benzodioxol-5-yl)-N,N',4-trimethyl-2,10-dihydro-1H-phenothiazine-1,3-dicarboxamide] |
| > 30 µM | CNC(=O)C1=C(C)C2Sc3ccccc3N=C2C(C(=O)NC)C1c1ccccc1OC (configuration not stated) [2-(2-Methoxyphenyl)-N,N',4-trimethyl-2,10-dihydro-1H-phenothiazine-1,3-dicarboxamide] |
